ZTA DNA inh: counter-screen for EBNA-1 inhibitors: inhibitors of Epstein-Barr virus ZTA; ZTA-DNA binding, fluorescence polarization; inhibition, % at 11 µM; 320,000 compounds, 0.15% hits; in the data active = inhibition above about 33%
Target sequence (P03206 whole entry, looked up): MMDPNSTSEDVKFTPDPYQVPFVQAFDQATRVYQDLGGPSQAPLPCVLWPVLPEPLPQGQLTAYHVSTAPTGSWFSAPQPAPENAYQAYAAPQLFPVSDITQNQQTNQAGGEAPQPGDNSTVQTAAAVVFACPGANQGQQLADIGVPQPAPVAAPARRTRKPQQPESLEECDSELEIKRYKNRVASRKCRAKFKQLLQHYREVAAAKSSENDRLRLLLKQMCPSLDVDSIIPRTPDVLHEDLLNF
DNA FID counter-1: compounds displacing fluorescent DNA intercalator, primary screen, artefact control for HCV NS3 helicase inhibitor project, biochemical, FID fluorescence. 290,000 compounds, 0.17% hits. DNA fluorescent intercalator displacement. inhibition, % at 7.9 µM. AID 1845, 2009;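 also: 0% = vehicle and 100% = reference compound; higher means more ethidium bromide displaced from hairpin DNA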
GPR7 antagonist: GPR7 receptor antagonists, primary screen, cell-based, fluorescence, single concentration; 290,000 compounds, 1.1% hits; inhibition, % at 4.4 µM; GPR7-expressing cells, fluorescence antagonist assay; Neuropeptides B/W receptor type 1 (Homo sapiens), P48145; in the data active = inhibition above about 16%, passing the limit was not always enough;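 also: cells stimulated with the agonist NPW; 0% = agonist with vehicle and 100% = vehicle without agonist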
Target sequence (P48145 whole entry, looked up): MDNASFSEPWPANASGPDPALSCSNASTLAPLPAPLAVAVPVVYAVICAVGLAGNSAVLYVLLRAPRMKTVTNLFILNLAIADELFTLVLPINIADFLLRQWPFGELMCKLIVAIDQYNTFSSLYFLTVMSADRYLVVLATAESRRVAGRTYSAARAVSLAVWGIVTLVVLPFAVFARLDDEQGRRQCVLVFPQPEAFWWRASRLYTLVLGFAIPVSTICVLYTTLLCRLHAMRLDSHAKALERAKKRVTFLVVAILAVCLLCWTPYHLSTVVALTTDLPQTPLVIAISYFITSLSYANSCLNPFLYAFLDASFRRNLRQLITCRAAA
EBNA-1 inh: EBNA-1 DNA-binding inhibitors, primary screen, biochemical, fluorescence polarization. 300,000 compounds, 0.34% hits. inhibition, % at 14.8 µM; in the data active = inhibition above about 28%
HCV NS3 hel inh: inhibitors of HCV NS3 helicase, primary screen, biochemical, Cy5 molecular beacon fluorescence; inhibition, % at 10.9 µM; Hepatitis C virus NS3 helicase; NS3 helicase DNA unwinding; 290,000 compounds, 0.56% hits;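 active = inhibition above the mean of all tested compounds plus 3 SD, set per campaign, cut at about 35% in these data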;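 also: 0% = DMSO wells and 100% = thioflavine S control wells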
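Assay system – hepatitis C virus NS3 helicase domain fragment enzyme · Buffer or medium – MOPS pH 6.5, MgCl2, DTT, Tween20, BSA · Reagent – Cy5/quencher beacon DNA duplex and ATP to start · Compound – single 10.9 µM dose · Timing – 1 h at 25 °C · Technique – Cy5 beacon fluorescence read at start and 1 h · Measure – % inhibition of unwinding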
NS3 helicase cf: HCV NS3 helicase inhibitors, retest, confirmation, biochemical, Cy5 molecular beacon fluorescence, triplicate; inhibition, % at 10.9 µM; 1,600 compounds, 31% hits; shares compounds with HCV NS3 hel inh; NS3 helicase DNA unwinding; AID 1943, 2009;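 active = inhibition above the mean of all tested compounds plus 3 SD, cutoff set per campaign, cut at about 36% in these data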
DNA FID counter-2: compounds displacing fluorescent DNA intercalator, artefact control for HCV NS3 helicase inhibitor project, biochemical, FID fluorescence, triplicate; shares compounds with HCV NS3 hel inh; DNA fluorescent intercalator displacement; inhibition, % at 7.9 µM; 1,600 compounds, 4% hits; AID 1945, 2009;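 also: 0% = vehicle and 100% = reference compound; higher means more displacement of ethidium bromide from the DNA hairpin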
FID counter DR: compounds displacing fluorescent intercalator from DNA, dose response, counter-screen for HCV NS3 helicase inhibitor project, biochemical, fluorescence; fluorescent intercalator displacement from DNA; IC50, µM; 120 tested, under 10 active; shares compounds with HCV NS3 hel inh; call rule not given here
An asterisk follows results filed as active; x = no result given. The list is not random: actives were taken first. Their share in the collection is about 2%. Rule as the data show it, unless noted: active = inhibition above about 37%; inactive = the rest.

SMILES	ZTA DNA inh	DNA FID counter-1	GPR7 antagonist	EBNA-1 inh	HCV NS3 hel inh	NS3 helicase cf	DNA FID counter-2	others
CCCC(NC(=O)CCc1c(C)c2cc3c(-c4ccccc4)coc3cc2oc1=O)C(=O)O (stereo unspecified)	8.6	-16.8	12.1	2.5	-22.5	x	x
CCOC(=O)c1c(-c2ccccc2)csc1N1C(=O)Nc2ccccc2N1O	2.5	-31.0	-3.3	0.2	47.4*	71.7*	-11.9
CC(=C\c1ccccc1)/C=C1/SC(=S)N(CCC(=O)O)C1=O	8.4	-9.4	24.2	3.5	51.2*	65.0*	-9.0
CC(=O)C1=C(C)NC(SCSc2ccccc2)=C(C#N)C1c1cccnc1 (stereo unspecified)	-11.7	-6.2	-8.0	-8.1	-4.9	x	x
Cc1occc1C(=O)NNC(=O)c1ccc(S(=O)(=O)N(C)C)cc1	-3.9	x	x	x	x	x	x
CC(C)Cn1c(N)c(C(=O)COC(=O)c2ccc(O)cc2)c(=O)n(C)c1=O	-6.6	-12.2	1.6	-15.3	-3.0	x	x
Cc1ccccc1NC(=O)Cc1nc(COC(=O)c2cc([N+](=O)[O-])ccc2N)cs1	13.9	-7.9	-1.9	12.9	-23.2	x	x
Cc1ccc(S(=O)(=O)N2CCCC(C(=O)Nc3cccnc3)C2)cc1 (stereo unspecified)	-9.5	-16.1	-0.9	-0.8	12.4	x	x
Cc1nnc2sc(SCC(=O)Nc3nccs3)nn2c1=O	-7.5	-8.5	0.2	-4.3	39.5*	5.4	1.8
CCN(CC)C(=O)Cn1cc(S(=O)(=O)CC(=O)Nc2ccccc2F)c2ccccc21	-11.5	-25.2	-17.8	9.5	-3.3	x	x
CC(OC(=O)Cn1[nH]c(=O)c2ccccc2c1=O)C(=O)Nc1cccc(Cl)c1 (stereo unspecified)	-21.4	x	x	-10.2	x	x	x
CCCc1cc(=O)oc2c(C)c(OCC(=O)N3CCC[C@@H]3C(=O)O)ccc12	3.2	-31.9	-4.1	-2.3	15.4	x	x
O=C(CCCN1C(=O)/C(=C/c2cccs2)SC1=S)NNC(=O)c1ccncc1	13.6	4.9	13.5	8.6	1.0	x	x
Oc1cccc(/C=C/c2ccc3cccc(O)c3n2)c1	4.4	-7.2	17.6	-3.2	31.3	x	x
COc1ccccc1NC(=S)N1CCc2cc(OC)c(OC)cc2C1	-7.6	-4.3	-8.0	-3.3	-3.8	x	x
CC1(C)Cc2c(c(-c3ccco3)nc3sc4c(NCCCO)ncnc4c23)CO1	-7.6	-6.4	7.3	-2.4	60.1*	-20.8	-17.6
Cc1nn(-c2ccccc2)c(C)c1NC(=O)COC(=O)c1ccc(Cl)c(S(N)(=O)=O)c1	-9.0	x	x	3.4	x	x	x
O=C1c2ccccc2C(=O)N1CC(O)COc1ccccc1Cl (stereo unspecified)	4.1	-16.4	-3.0	9.4	-2.0	x	x
COC(=O)c1ccccc1S(=O)(=O)N1CCC(C(=O)NCc2ccco2)CC1	10.0	x	x	x	x	x	x
CCN1C(=O)[C@H]2[C@@H](c3ccc(-c4ccc(Cl)c(Cl)c4)c(OC)c3)N[C@@](Cc3ccccc3)(C(=O)OC)[C@H]2C1=O	-9.6	x	x	-5.3	x	x	x
O=C(CSc1nc2ccc(Cl)cc2[nH]1)c1c[nH]c2ccccc12	-3.3	11.9	6.9	4.3	7.1	x	x
O=C(Nc1ccc(F)cc1)N1CCOCC1	-6.7	4.7	12.5	-9.0	-4.4	x	x
O=c1c2cc(Cl)ccc2nc(-c2ccc([N+](=O)[O-])cc2)n1O	-5.9	-3.0	-11.5	0.5	-5.9	x	x
O=C(CSc1nc2ccccc2c(=O)n1Cc1ccc(Cl)cc1)NCc1cccs1	-13.7	0.1	2.1	-11.1	-4.8	x	x
CN(C)c1cccc2c(S(=O)(=O)N3CCCC3)cccc12	-12.2	-24.7	-22.5	0.5	36.1*	-12.6	-14.9
SMILES	ZTA DNA inh	DNA FID counter-1	GPR7 antagonist	EBNA-1 inh	HCV NS3 hel inh	NS3 helicase cf	DNA FID counter-2	others
Cc1ccc(NC(=O)CN2C(=O)N/C(=C/c3cc(C)n(-c4ccc(C(=O)O)cc4)c3C)C2=O)cc1	x	-21.8	-10.5	x	7.0	x	x
CC(=O)c1c(Cl)nc2cccc3c2c1-c1ccccc1C3=O	3.8	8.8	-8.1	-1.6	9.8	x	x
CC(OC(=O)CCc1ccccc1)C(=O)Nc1ncc(Cl)cc1Cl (stereo unspecified)	-1.0	-28.3	-5.8	-6.0	12.1	x	x
N#C/C(=C/c1ccc(Br)o1)C(N)=S	21.4	-4.9	-12.8	5.0	36.6*	-14.6	-0.5
c1ccc(C2Nc3cccc4cccc(c34)N2)cc1	-13.6	-1.3	-4.8	0.8	14.8	x	x
CSc1ccc(/C=N/Nc2cccc(C(=O)O)c2)cc1	x	-10.7	-4.8	x	38.0*	76.3*	-5.2
Cc1ccc(/C=C/c2ccc3cccc(O)c3n2)s1	-3.2	-13.7	2.0	4.4	49.5*	11.1	-2.5
NC(=O)c1ccc2c(=O)c(O)c(-c3cc(Cl)c(N)c(Cl)c3)[nH]c2c1	2.8	-4.5	-2.1	13.3	38.5*	5.9	11.9
O=c1ccc2c(-c3ccccc3)c3ccc(O)cc3oc-2c1	5.8	-17.9	22.6	0.0	73.3*	67.5*	-11.2	FID counter DR=>79.4
CC(C)c1ccc(C2CC(=O)N3CN(C)CSC3=C2C#N)cc1 (stereo unspecified)	6.0	-33.4	-7.5	5.7	45.3*	24.6	-5.4
Cc1ccc(S(=O)(=O)NN2C(=O)/C(=C/c3ccc(C(=O)O)cc3)SC2=S)cc1	13.9	-6.6	4.1	-17.4	37.2*	-19.0	-6.8
COc1cc(/C=C/[N+](=O)[O-])ccc1OCc1cccc(C(=O)O)c1	x	-30.2	-10.5	x	36.0*	68.7*	-13.7
CCOc1ccc(NC(=O)CC2SC(=O)N(c3ccccc3)C2=O)cc1 (stereo unspecified)	3.8	-7.8	-8.3	-13.8	38.0*	-13.0	8.7
Cc1ccc(-c2nc3c(Cl)cc(Cl)cc3c(=O)n2O)cc1	-8.6	-9.6	-5.8	-12.0	36.0*	61.9*	-3.0
CN(Cc1ccco1)S(=O)(=O)c1nnc(NC(=O)c2ccc(F)cc2)s1	3.3	-8.8	3.1	4.4	14.7	x	x
Cc1ccc(-n2cccc2/C=C2\C(=N)N3N=C(C(C)C)SC3=NC2=O)cc1	3.8	-21.7	-6.2	6.2	41.7*	35.5	-27.9
O=C(CC1SC(=O)N(c2ccccc2)C1=O)Nc1cccc2ccccc12 (stereo unspecified)	15.9	-8.8	-1.2	-2.8	45.5*	-3.8	-1.8
Cc1ccc(C)c(-c2nnc(NC(=O)Cc3ccc(F)cc3)o2)c1	0.1	-16.3	0.7	1.4	42.3*	-12.8	0.9

Compound activity (PubChem BioAssay)
